{"data": "Experimental data of several laboratories", "target": "Phosphatidylinositol 4,5-bisphosphate 3-kinase catalytic subunit gamma isoform (PIK3CG, Homo sapiens, UniProt P48736)", "note": "Each line is one published result; the experiments were not run side by side."}
{"Structure (SMILES)": "COc1cc(-c2cc(-c3ccc(N4CCNCC4)cc3)cnc2C)cc(OC)c1OC", "test": "enzyme activity, inhibitor", "conditions": "1 µM", "endpoint": "inhibition", "value": "11%"}
{"Structure (SMILES)": "Cc1cnc(NC2CCOCC2)nc1-n1cnc(C(=O)NC(CN)c2cc(F)cc(Cl)c2)c1 (stereo not drawn)", "test": "enzyme activity, inhibitor, radiometric", "conditions": "1 µM", "endpoint": "remaining activity", "value": "100%"}
{"Structure (SMILES)": "C=CC(=O)Nc1cc(Nc2nccc(Nc3cc(Cl)c(F)cc3C(C)(C)O)n2)c(OC)cc1N1CC[C@@H](N(C)C)C1", "test": "enzyme activity, inhibitor", "conditions": "1 µM", "endpoint": "inhibition", "value": "11%"}
{"Structure (SMILES)": "Cc1cc(NC(=O)c2cccc3cc(-c4cccc5[nH]nc(N)c45)ccc23)ccc1F", "test": "enzyme activity, inhibitor", "conditions": "0.1 µM", "endpoint": "activity vs control", "value": "97%"}
{"Structure (SMILES)": "CS(=O)(=O)Nc1cc(-c2ccc3ncnc(Nc4ccc(F)c(Cl)c4)c3c2)cnc1Cl", "test": "enzyme activity, inhibitor, FRET", "conditions": "10 µM", "endpoint": "inhibition", "value": "90 to 100%"}
{"Structure (SMILES)": "CS(=O)(=O)c1cc(C2(NC(=O)c3cncc4c3cnn4-c3ccc(F)cc3)CC2)ccn1", "test": "cell-free assay, competition with immobilised ligand", "conditions": "1 µM", "endpoint": "remaining binding", "value": "82%"}
{"Structure (SMILES)": "Nc1ncnc2occ(-c3ccc(NC(=O)Nc4cc(C(F)(F)F)ccc4F)cc3)c12", "test": "cell-free assay, inhibitor", "conditions": "20 µM", "endpoint": "remaining signal", "value": "54%"}
{"Structure (SMILES)": "CC1=C(C#N)[C@@H](c2ccc3[nH]nc(C)c3c2)C(C#N)=C(c2ccc(Cl)cc2)N1", "test": "cell-free assay, competition with immobilised ligand", "conditions": "1 µM", "endpoint": "remaining binding", "value": "100%"}
{"Structure (SMILES)": "O=C(CSc1nc2nccnc2c(=O)n1CCc1ccccc1)Nc1nccs1", "test": "enzyme activity, inhibitor", "conditions": "10 µM", "endpoint": "inhibition", "value": "9%"}
{"Structure (SMILES)": "COc1cc(Cl)c(C(=O)N[C@@H](CN[C@H]2CC[C@@H](N)CC2)Cc2ccc(C#N)cc2)cc1-c1ccc(CN[C@H](C)c2ccc(C)cc2)o1", "test": "enzyme activity, inhibitor", "conditions": "1 µM", "endpoint": "remaining activity", "value": "102%"}
{"Structure (SMILES)": "C[C@@H]1CN(c2cc(-c3nn(C)c4ccc(OC5(C)CC5)cc34)ncn2)C[C@H](C)O1", "test": "cell-free assay, competition with immobilised ligand", "conditions": "1 µM", "endpoint": "remaining binding", "value": "100%"}
{"Structure (SMILES)": "CC(C)CCn1c(SCC(=O)Nc2ccccc2C(F)(F)F)nc2nccnc2c1=O", "test": "enzyme activity, inhibitor", "conditions": "10 µM", "endpoint": "inhibition", "value": "< 20%"}
